From ChEMBL document CHEMBL1126882, “Orally active central dopamine and serotonin receptor ligands: 5-, 6-, 7-, and 8-[[trifluoromethyl)sulfonyl]oxy]-2-(di-n-propylamino)tetralins and the formation of active metabolites in vivo” (J Med Chem, 1993)
Activity calls are given as the source filed them. The rule behind the calls is not given here.

Key:
D(2) dopamine receptor [1] = target: T1, D(2) dopamine receptor (Rattus norvegicus, UniProt P61169); assay: Binding affinity against dopamine receptor D2 in rat brain tissue using [3H]spiperone; format: tissue-based
T1 sequence (P61169 whole entry): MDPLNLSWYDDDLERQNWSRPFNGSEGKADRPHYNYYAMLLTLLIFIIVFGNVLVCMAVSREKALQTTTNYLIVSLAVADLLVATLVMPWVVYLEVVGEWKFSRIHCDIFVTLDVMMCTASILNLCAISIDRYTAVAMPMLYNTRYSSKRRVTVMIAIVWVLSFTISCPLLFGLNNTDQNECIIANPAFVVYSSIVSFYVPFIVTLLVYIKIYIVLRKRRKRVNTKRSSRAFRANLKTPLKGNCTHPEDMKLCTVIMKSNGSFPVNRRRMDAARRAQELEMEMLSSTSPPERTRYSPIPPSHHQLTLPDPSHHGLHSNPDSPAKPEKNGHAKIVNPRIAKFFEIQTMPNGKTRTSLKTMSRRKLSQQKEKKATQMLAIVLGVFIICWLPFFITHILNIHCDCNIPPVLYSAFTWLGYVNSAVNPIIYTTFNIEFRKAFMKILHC
Outline: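 Rat striatal membranes were prepared in 50 mM potassium phosphate (pH 7.4). They were incubated with 0.5 nM [3H]spiperone (3 mg original tissue) for 10 min at 37 °C. Specific binding was defined with 10 μM 6,7-ADTN. Six drug concentrations (10⁻⁴-10⁻⁹ M) were tested, in triplicate or in a single experiment.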

[2] = Effective dose for half-maximal decrease in the accumulation of 5-hydroxytryptophan (5-HTP) in reserpinized rat brain limbic area by po administration; format: functional
Outline: (§1)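 Male Sprague-Dawley rats (200-300 g) got reserpine 5 mg/kg sc 18 h before. The test drug (saline) was given sc or po (po rats fasted 18 h), with NSD 1015, 30 min before decapitation. DOPA and 5-HTP in limbic, striatal and hemispheral tissue were measured by HPLC-ED. ED50 (half-maximal decrease) was taken from 4-6-dose curves, with deviation estimated graphically from SEM.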

[3] = target: T2, Dopamine receptor (Rattus norvegicus) (UniProt P25115+P19020+P30729+P18901+P61169); assay: Effective dose for half-maximal decrease in the accumulation of DOPA in reserpinized rat brain hemispheral area by po administration; format: functional, organism-based; outline: as §1
[4] = Effective dose for half-maximal decrease in the accumulation of 5-hydroxytryptophan (5-HTP) in reserpinized rat brain limbic area by sc administration; format: functional; outline: as §1
[5] = Effective dose for half-maximal decrease in the accumulation of 5-hydroxytryptophan (5-HTP) in reserpinized rat brain striatal area by sc administration; format: functional; outline: as §1
[6] = Effective dose for half-maximal decrease in the accumulation of 5-hydroxytryptophan (5-HTP) in reserpinized rat brain hemispheral area by sc administration; format: functional; outline: as §1
[7] = target: T3, 5-hydroxytryptamine receptor 1A (Rattus norvegicus, UniProt P19327); assay: Binding affinity against 5-hydroxytryptamine 1A receptor in homogenated rat brain tissue, using by [3H]8-OH-DPAT as radioligand; format: tissue-based
T3 sequence (P19327 whole entry): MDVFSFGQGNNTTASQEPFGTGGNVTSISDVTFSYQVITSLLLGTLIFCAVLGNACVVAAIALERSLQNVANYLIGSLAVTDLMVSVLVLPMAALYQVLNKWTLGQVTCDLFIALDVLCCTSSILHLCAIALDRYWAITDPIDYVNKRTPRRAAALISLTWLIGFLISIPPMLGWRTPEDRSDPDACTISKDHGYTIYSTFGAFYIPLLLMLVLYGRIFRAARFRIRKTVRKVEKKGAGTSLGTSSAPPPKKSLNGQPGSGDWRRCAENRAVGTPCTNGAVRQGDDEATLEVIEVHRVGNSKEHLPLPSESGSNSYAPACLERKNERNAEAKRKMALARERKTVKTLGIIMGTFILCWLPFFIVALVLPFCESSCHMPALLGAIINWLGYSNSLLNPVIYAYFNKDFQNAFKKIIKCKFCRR
Outline: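 Rat brain homogenate was washed and preincubated in 50 mM Tris (pH 8.0) containing NaCl, CaCl2 and MgCl2, plus 10 μM pargyline. Nonspecific binding was defined with 10 μM 5-HT. Six drug concentrations (10⁻⁴-10⁻⁹ M) were tested, triplicate or single run. IC50 came from a semilog plot with linear regression.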

Rattus norvegicus [8] = assay: post-synaptic agonistic effects by increase in locomotor activity at the dose of 50 umol/kg, sc in reserpinized rat (p<0.005); format: functional
[9] = target: T2, Dopamine receptor (Rattus norvegicus); assay: Effective dose for half-maximal decrease in the accumulation of DOPA in reserpinized rat brain hemispheral area by sc administration; Inactive; format: functional, organism-based; outline: as §1
[10] = target: T2, Dopamine receptor (Rattus norvegicus); assay: Effective dose for half-maximal decrease in the accumulation of DOPA in reserpinized rat brain striatal area by sc administration; partial response at the highest dose tested; format: functional, organism-based; outline: as §1
[11] = Half-lives were estimated from the elimination phase of the blood conc-time curve after oral administration; format: ADME, organism-based; details: whole blood
Outline: (§2)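 Male Sprague-Dawley rats (300 g) with arterial catheters were dosed 24 h after surgery. Doses: 40 μmol/kg po by gavage and 5 μmol/kg iv, or 20 po and 1 iv. Po rats were fasted 18 h. Blood was sampled from 5 min to 12 h and measured by GC-MS after extraction at pH 11 against an internal standard, samples in duplicate. AUC po/iv came from n = 4 per route. Half-life was read graphically from the oral elimination phase.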

[12] = Effective dose for half-maximal decrease in the accumulation of 5-hydroxytryptophan (5-HTP) in reserpinized rat brain striatal area by po administration; format: functional; outline: as §1
Rattus norvegicus [13] = organism: Rattus norvegicus; assay: DA agonist induced behavior was charecterised by increased locomotion, sniffing and licking.+ indicates low intensity of behavioral effect; format: functional, organism-based
Outline: (§3)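 Male Sprague-Dawley rats (200-300 g) given reserpine 5 mg/kg sc in the neck 18 h before testing. The test compound, in 0.9% saline, was given sc in the neck (n = 4-5). Rats were placed singly in photocell motility meters right after dosing. Counts were recorded over 30 min, alongside gross behavioural observation of 5-HT and DA signs. Statistics: ANOVA with Fischer's PLSD versus reserpine controls.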

[14] = Area under curve ratio was determined (po/iv); format: functional; outline: as §2
[15] = target: T2, Dopamine receptor (Rattus norvegicus); assay: Effective dose for half-maximal decrease in the accumulation of DOPA in reserpinized rat brain limbic area by po administration; partial response at the highest dose tested; format: functional, organism-based; outline: as §1
[16] = target: T2, Dopamine receptor (Rattus norvegicus); assay: Effective dose for half-maximal decrease in the accumulation of DOPA in reserpinized rat brain striatal area by po administration; partial response at the highest dose tested; format: functional, organism-based; outline: as §1
[17] = target: T2, Dopamine receptor (Rattus norvegicus); assay: Effective dose for half-maximal decrease in the accumulation of DOPA in reserpinized rat brain limbic area by sc administration; partial response at the highest dose tested; format: functional, organism-based; outline: as §1
[18] = Effective dose for half-maximal decrease in the accumulation of 5-hydroxytryptophan (5-HTP) in reserpinized rat brain hemispheral area by po administration; format: functional; outline: as §1
[19] = target: T2, Dopamine receptor (Rattus norvegicus); assay: Effective dose for half-maximal decrease in the accumulation of DOPA in reserpinized rat brain striatal area by sc administration; format: functional, organism-based; outline: as §1
Rattus norvegicus [20] = assay: post-synaptic agonistic effects by increase in locomotor activity at the dose of 12.5 umol/kg, sc in reserpinized rat (p<0.005); format: functional; outline: as §3
D(2) dopamine receptor [21] = target: T1, D(2) dopamine receptor; assay: Binding affinity against dopamine receptor D2 in homogenated rat brain tissue, using by ([3H]N00437) as radioligand; format: tissue-based
Outline: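 Striata from male Wistar rats were washed in Tris (pH 7.5) containing EDTA, KCl and CaCl2. Tissue (1.25 mg original) was incubated with 0.2 nM [3H]-N-0437 (final) for 90 min at 25 °C, then filtered and counted by scintillation. Nonspecific binding was defined with 1 μM 6,7-ADTN. IC50 was read from a hand-fitted sigmoid curve, in triplicate.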

Rattus norvegicus [22] = assay: Effective dose for half-maximal decrease in the accumulation of 5-hydroxytryptophan (5-HTP) in reserpinized rat brain hemispheral area by sc administration; Inactive; format: functional, organism-based; outline: as §1
Rattus norvegicus [23] = assay: Effective dose for half-maximal decrease in the accumulation of 5-hydroxytryptophan (5-HTP) in reserpinized rat brain limbic area by sc administration; Inactive; format: functional, organism-based; outline: as §1
[24] = target: T2, Dopamine receptor (Rattus norvegicus); assay: Effective dose for half-maximal decrease in the accumulation of DOPA in reserpinized rat brain limbic area by sc administration; format: functional, organism-based; outline: as §1
Rattus norvegicus [25] = assay: Effective dose for half-maximal decrease in the accumulation of 5-hydroxytryptophan (5-HTP) in reserpinized rat brain striatal area by sc administration; Inactive; format: functional, organism-based; outline: as §1
Rattus norvegicus [26] = organism: Rattus norvegicus; assay: 5-HT behavioral syndrome was determined by observing flat body posture and forepaw threading in rat.++ indicates […] intensity of behavioral effect; format: functional, organism-based; outline: as §3
[27] = target: T2, Dopamine receptor (Rattus norvegicus); assay: Effective dose for half-maximal decrease in the accumulation of DOPA in reserpinized rat brain hemispheral area by sc administration; partial response at the highest dose tested; format: functional, organism-based; outline: as §1
Rattus norvegicus [28] = assay: Effective dose for half-maximal decrease in the accumulation of 5-hydroxytryptophan (5-HTP) in reserpinized rat brain striatal area by sc administration; partial response at the highest dose tested; format: functional, organism-based; outline: as §1
Rattus norvegicus [29] = assay: Effective dose for half-maximal decrease in the accumulation of 5-hydroxytryptophan (5-HTP) in reserpinized rat brain limbic area by sc administration; partial response at the highest dose tested; format: functional, organism-based; outline: as §1
[30] = target: T2, Dopamine receptor (Rattus norvegicus); assay: Effective dose for half-maximal decrease in the accumulation of DOPA in reserpinized rat brain hemispheral area by sc administration; Partial response at the highest dose tested; format: functional, organism-based; outline: as §1
Rattus norvegicus [31] = assay: Effective dose for half-maximal decrease in the accumulation of 5-hydroxytryptophan (5-HTP) in reserpinized rat brain striatal area by po administration; Partial response at the highest dose tested; format: functional, organism-based; outline: as §1
Rattus norvegicus [32] = assay: Effective dose for half-maximal decrease in the accumulation of 5-hydroxytryptophan (5-HTP) in reserpinized rat brain striatal area by sc administration; Partial response at the highest dose tested; format: functional, organism-based; outline: as §1
Rattus norvegicus [33] = organism: Rattus norvegicus; assay: DA agonist induced behavior was charecterised by increased locomotion, sniffing and licking.++ indicates high intensity of behavioral effect; format: functional, organism-based; outline: as §3
Rattus norvegicus [34] = assay: Effective dose for half-maximal decrease in the accumulation of 5-hydroxytryptophan (5-HTP) in reserpinized rat brain hemispheral area by sc administration; Partial response at the highest dose tested; format: functional, organism-based; outline: as §1
[35] = target: T2, Dopamine receptor (Rattus norvegicus); assay: Effective dose for half-maximal decrease in the accumulation of DOPA in reserpinized rat brain striatal area by po administration; format: functional, organism-based; outline: as §1
[36] = target: T2, Dopamine receptor (Rattus norvegicus); assay: Effective dose for half-maximal decrease in the accumulation of DOPA in reserpinized rat brain limbic area by po administration; format: functional, organism-based; outline: as §1
Rattus norvegicus [37] = assay: post-synaptic agonistic effects by increase in locomotor activity at the dose of 50 umol/kg, sc in reserpinized rat; format: functional

Row | SMILES | Ki (D(2) dopamine receptor [1]) [nM] | ED50 [2] [µmol/kg] | ED50 [4] [µmol/kg] | ED50 [5] [µmol/kg] | ED50 [6] [µmol/kg] | Ki [7] [nM] | Counts/30 (Rattus norvegicus [8]) [min] | ED50 [9] | ED50 [10] | half-life [11] [h] | Behavioral syndrome (Rattus norvegicus [13]) | Ratio [14] | ED50 [17] | ED50 [18] [µmol/kg] | ED50 [19] [µmol/kg] | Ki (D(2) dopamine receptor [21]) [nM] | ED50 (Rattus norvegicus [22]) | ED50 (Rattus norvegicus [23]) | ED50 [24] [µmol/kg] | further results
1 | CCCN(CCC)C1CCc2cccc(OS(=O)(=O)C(F)(F)F)c2C1 (stereo not drawn) | 670 | 1.2 | 5.9 | 15 | 10 | 9.6 | 110 | inactive | Weak activity | 1.5 | Partially active | 11.2 | Weak activity | 1.2 | – | – | – | – | – | ED50 [3]: 30 µmol/kg; ED50 [12]: 1.5 µmol/kg; ED50 [15]: Weak activity; ED50 [16]: Weak activity
2 | CCCN(CCC)C1CCc2cc(OS(=O)(=O)C(F)(F)F)ccc2C1 (stereo not drawn) | 1570 | – | – | – | – | 16000 | – | inactive | – | – | Partially active | – | – | – | 1.3 | 99 | inactive | inactive | 2 | Counts/30 (Rattus norvegicus [20]): 80 min; ED50 (Rattus norvegicus [25]): inactive
3 | CCCNC1CCc2cccc(OS(=O)(=O)C(F)(F)F)c2C1 (stereo not drawn) | 1360 | – | 1.2 | 0.8 | 1.1 | 3.8 | 120 | – | Weak activity | – | – | – | Weak activity | – | – | – | – | – | – | Behavioral syndrome (Rattus norvegicus [26]): Active; ED50 [27]: Weak activity
4 | CCCN(CCC)C1CCc2ccc(OC)cc2C1 (stereo not drawn) | – | – | – | – | – | – | – | inactive | Weak activity | – | – | – | Weak activity | – | – | – | inactive | – | – | ED50 (Rattus norvegicus [28]): Weak activity; ED50 (Rattus norvegicus [29]): Weak activity
5 | CCCN(CCC)C1CCc2c(cccc2OS(=O)(=O)C(F)(F)F)C1 (stereo not drawn) | 64 | 3 | – | – | – | 160 | – | – | – | 1.5 | – | 8.5 | – | 5.4 | 0.5 | 28 | – | inactive | 0.4 | ED50 [30]: Weak activity; ED50 (Rattus norvegicus [31]): Weak activity; ED50 (Rattus norvegicus [32]): Weak activity; Behavioral observation (Rattus norvegicus [33]): Active; ED50 (Rattus norvegicus [34]): Weak activity; ED50 [35]: 7.9 µmol/kg; ED50 [36]: 6.2 µmol/kg; Counts/30 min (Rattus norvegicus [37]): 170
